Measurements from different studies.
Each line is one published result; the experiments were not run side by side.
OPRD1: Delta-type opioid receptor (OPRD1, Homo sapiens, UniProt P41143)
HTR3A: 5-hydroxytryptamine receptor 3A (HTR3A, Homo sapiens, UniProt P46098)
gag-pol reverse transcriptase: Gag-Pol polyprotein, reverse transcriptase (gag-pol, Human immunodeficiency virus 1, UniProt P03366)
ADRA2A: Alpha-2A adrenergic receptor (ADRA2A, Homo sapiens, UniProt P08913)
OGT: UDP-N-acetylglucosamine--peptide N-acetylglucosaminyltransferase 110 kDa subunit (OGT, Homo sapiens, UniProt O15294)

SMILES | target | read-out | mode | method | setting | IC50 [µM]
CCCC[C@H](CNCc1ccccc1)N1CCN(CC(C)C)[C@H](Cc2ccc(O)cc2)C1 | OPRD1 | cell-free assay |  |  |  | > 10
CCOC(=O)c1cncn1C(C)c1ccc(C2(C(F)(F)F)N=N2)cc1 (stereo not drawn) | HTR3A | ion current |  | two-electrode voltage clamp | oocytes | 9
Cc1c(O)c(O)cc2c1CC=C1[C@@]2(C)CC[C@@]2(C)[C@@H]3C[C@](C)(C(=O)O)CC[C@]3(C)CC[C@]12C | Androgen receptor (AR, Homo sapiens, UniProt P10275) | ligand displacement in cells |  | radioligand |  | 0.057
Cc1cn([C@@H]2C=C[C@H](OC(P(=O)(O)O)P(=O)(O)O)C2)c(=O)[nH]c1=O (relative stereo) | gag-pol reverse transcriptase | enzyme activity | inhibitor | radiometric |  | 204
CN1CCC(=C2c3ccccc3CCc3sccc32)CC1 | ADRA2A | ligand displacement |  | radioligand |  | 0.577
CNC[C@H](Cc1ccc(O)cc1)N1CCN(CCc2cccc(C)c2)[C@@H](C(C)C)C1 | OPRD1 | cell-free assay |  |  |  | > 10
CC[C@H](C)[C@H](NC(=O)[C@H](CO)NC(=O)[C@H](Cc1ccc(O)cc1)NC(=O)[C@H](CCCCN)NC(=O)[C@@H]1CCCN1C(=O)[C@H](CCSC)NC(=O)[C@H](Cc1ccccc1)NC(=O)[C@H](CCSC)NC(=O)[C@@H](NC(=O)[C@@H]1CCCN1)C(C)C)C(=O)N[C@H](C(=O)N[C@@H](Cc1ccccc1)C(=O)O)[C@@H](C)CC | OGT | enzyme activity | inhibitor | fluorescence |  | 20
CCC[C@H](CNC)NC[C@H](Cc1ccc(O)cc1)NCCC1CCCC1 | OPRD1 | cell-free assay |  |  |  | > 10
CC(C)c1ccc(O)c(=O)c(O)c1 | gag-pol reverse transcriptase | enzyme activity | inhibitor | FRET |  | 0.308
Nc1c(S(=O)(=O)O)cc(Nc2ccc(Nc3nc(Cl)nc(Nc4cccc(S(=O)(=O)O)c4)n3)c(S(=O)(=O)O)c2)c2c1C(=O)c1ccccc1C2=O | P2X purinoceptor 2 (P2RX2, Homo sapiens, UniProt Q9UBL9) | calcium signal | antagonist |  |  | 1.89
CC[C@H](C)[C@H](NC(=O)[C@H](CO)NC(=O)[C@H](Cc1ccc(O)cc1)NC(=O)[C@H](CCCCN)NC(=O)[C@@H]1CCCN1C(=O)[C@H](CCSC)NC(=O)[C@@H](N)Cc1ccccc1)C(=O)N[C@H](C(=O)N[C@@H](Cc1ccccc1)C(=O)O)[C@@H](C)CC | OGT | enzyme activity | inhibitor | fluorescence |  | 120
CCC[C@H](CN[C@H](CNC)Cc1ccc(O)cc1)NCCC1CCCC1 | OPRD1 | cell-free assay |  |  |  | > 10
CCN(CC)C(=O)C1CN2CCc3cc(OC)c(OC)cc3C2CC1OC(C)=O (stereo not drawn) | ADRA2A | calcium signal | antagonist |  |  | 0.45
Cc1cc(/C=C/C#N)cc(C)c1Nc1ccnc(Nc2ccc(C#N)cc2)n1 | gag-pol reverse transcriptase | enzyme activity | inhibitor |  |  | 0.0214
CC(CCc1ccccc1)NC(C)C(O)c1ccc(O)cc1 (stereo not drawn) | ADRA2A | calcium signal | antagonist |  |  | 18.6
C[C@H](N)Cn1ncc2ccc3c(c21)CCCO3 | HTR3A | ligand displacement |  | radioligand |  | 31.7
COc1ncccc1-c1cnn2ccc(N3CCN(C(=O)OC(C)C)CC3)nc12 | ADRA2A | cell-free assay |  |  |  | > 30
CC(C)CCN1CCN([C@@H](CNCc2ccccc2)C(C)C)C[C@H]1C(C)C | OPRD1 | cell-free assay |  |  |  | > 10
CC(C)Cc1ccc([C@@H](C)C(=O)O)cc1 | Histone acetyltransferase p300 (EP300, Homo sapiens, UniProt Q09472) | enzyme activity | inhibitor | mobility shift |  | ~6000
CCC[C@H](CN[C@H](CNC)Cc1ccc(O)cc1)NCC1CCC(C)CC1 (stereo partly drawn) | OPRD1 | cell-free assay |  |  |  | > 10
Cc1cn([C@@H]2CC[C@H](OC(C(=O)O)C(=O)O)C2)c(=O)[nH]c1=O (relative stereo) | gag-pol reverse transcriptase | enzyme activity | inhibitor | radiometric |  | 42
